Screening data: PubChem, Johns Hopkins Ion Channel Center
hERG protect: hERG rescue from dofetilide block, primary screen, cell-based, CHO-hERG, FluxOR thallium flux, dofetilide IC70. dofetilide IC70 present. activation (rescue from dofetilide block), less the hit threshold, % at 10 µM. 310,000 compounds, 0.51% hits. AID 1511, 2009;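 active = activation above the mean of controls blocked by dofetilide plus 5 SD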;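 also: thallium influx through hERG after potassium depolarization seen as dye fluorescence rise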
Target sequence (Q12809 whole entry, looked up): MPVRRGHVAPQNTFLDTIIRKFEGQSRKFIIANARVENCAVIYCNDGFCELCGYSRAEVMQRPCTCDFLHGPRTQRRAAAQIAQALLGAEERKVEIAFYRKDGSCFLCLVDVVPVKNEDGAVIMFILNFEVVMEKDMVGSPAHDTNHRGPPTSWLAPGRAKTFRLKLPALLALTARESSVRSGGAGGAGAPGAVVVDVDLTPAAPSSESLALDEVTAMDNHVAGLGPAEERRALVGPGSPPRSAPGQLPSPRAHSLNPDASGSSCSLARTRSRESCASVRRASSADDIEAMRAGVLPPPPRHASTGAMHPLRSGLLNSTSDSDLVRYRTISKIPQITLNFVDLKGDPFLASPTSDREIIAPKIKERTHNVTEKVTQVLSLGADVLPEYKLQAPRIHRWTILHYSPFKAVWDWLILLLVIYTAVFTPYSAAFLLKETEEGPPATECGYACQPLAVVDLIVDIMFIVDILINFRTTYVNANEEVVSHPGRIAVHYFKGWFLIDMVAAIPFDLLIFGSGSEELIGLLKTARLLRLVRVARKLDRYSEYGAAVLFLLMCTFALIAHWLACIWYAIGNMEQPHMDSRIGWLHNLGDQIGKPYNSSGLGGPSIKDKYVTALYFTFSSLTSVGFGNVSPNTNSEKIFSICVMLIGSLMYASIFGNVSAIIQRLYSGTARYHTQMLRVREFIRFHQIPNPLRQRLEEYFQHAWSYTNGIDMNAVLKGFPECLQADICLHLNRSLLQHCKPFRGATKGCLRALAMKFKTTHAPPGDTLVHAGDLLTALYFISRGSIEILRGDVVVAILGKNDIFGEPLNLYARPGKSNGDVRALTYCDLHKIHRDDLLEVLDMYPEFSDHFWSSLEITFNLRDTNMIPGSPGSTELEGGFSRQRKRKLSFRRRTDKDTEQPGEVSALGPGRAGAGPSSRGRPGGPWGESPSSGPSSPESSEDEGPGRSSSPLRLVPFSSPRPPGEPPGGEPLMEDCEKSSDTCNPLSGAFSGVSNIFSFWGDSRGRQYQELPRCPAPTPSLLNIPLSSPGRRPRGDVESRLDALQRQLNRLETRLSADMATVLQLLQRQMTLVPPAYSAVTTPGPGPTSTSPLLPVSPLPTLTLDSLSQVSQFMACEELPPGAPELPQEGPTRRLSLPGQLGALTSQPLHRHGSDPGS
Kir21 block: inhibitors of mouse Kir2.1 inward-rectifier potassium channel; Inward rectifier potassium channel 2 (Mus musculus), P35561; HEK293-Kir2.1, FluxOR thallium flux fluorescence; hits give low values; B-score at 10 µM; 310,000 compounds, 0.85% hits;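 active = fluorescence ratio B-score at or below minus 3 SD of library scores, with starting-brightness B-score within 2 SD, cut at about -4.2 in these data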;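 also: channel flux triggered by added potassium and thallium sulfate stimulus; B-score of peak minus minimum fluorescence over baseline after thallium stimulus; more negative B-score means stronger Kir2.1 block with less thallium influx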
KCNK9 block: KCNK9 potassium channel inhibitors, primary screen, HEK293 cells, thallium flux; Potassium channel subfamily K member 9 (Homo sapiens), Q9NPC2; FluxOR thallium flux fluorescence; hits give low values; B-score at 10 µM; 310,000 compounds, 1.2% hits; AID 488922, 2010;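 active = ratio B-score over 3 SD below the library mean, with starting fluorescence within 5 SD of its mean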;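 also: negative B-score means less thallium flux so channel inhibition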
KCNQ1 inh: inhibitors of human KCNQ1 channel, primary screen, cell-based, thallium flux, high-throughput; Potassium voltage-gated channel subfamily KQT member 1 (Homo sapiens), P51787; CHO-K1 KCNQ1, FluxOR thallium flux fluorescence; hits give high values; B-score at 10 µM; 310,000 compounds, 1.3% hits; AID 2642, 2010;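 active = compounds whose thallium flux B-score, printed positive for inhibition, exceeds three library SD while starting fluorescence stays within three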;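 also: channel opened by potassium depolarization with thallium stimulus after 20 min compound exposure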
KCNQ1 act: potentiators or activators of KCNQ1 channel, primary screen, cell-based, thallium flux, high-throughput | Potassium voltage-gated channel subfamily KQT member 1 (Homo sapiens), P51787 | CHO-K1 KCNQ1, thallium flux FluxOR fluorescence; hits give high values | B-score at 10 µM | 310,000 compounds, 0.35% hits | AID 2648, 2010;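 active = fluorescence ratio B-score, a plate-corrected score, at least three library SD, with initial intensity B-score within 5 SD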
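System: Stable KCNQ1 CHO-K1 line | Incubation: 90 min dye loading and 20 min compound exposure, both at room temperature | Measure: Ratio B score | Medium: Assay buffer for compound exposure, DMSO matched across wells | Compound dosing: Single-concentration screen | Probe or stimulus: K+/Tl+ depolarizing stimulus | Measured by: Kinetic FluxOR fluorescence, 10 s baseline plus 110 s post-stimulus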
KCNK3 inh: human KCNK3 channel inhibitors, primary screen, CHO cells, FluxOR thallium flux, B-score. Potassium channel subfamily K member 3 (Homo sapiens), O14649. FluxOR fluorescence; hits give low values. B-score at 10 µM. 340,000 compounds, 0.84% hits;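 active = B-score under library mean minus 4 SD, starting fluorescence ratio at most library mean plus 5 SD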;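 also: more negative B-score means stronger inhibition of thallium flux through KCNK3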
KCNK9 block conf: KCNK9 potassium channel inhibitors, confirmation, HEK293 cells, thallium flux, duplicate. AID 492992, 2010. inhibition, % at 10 µM. FluxOR thallium flux fluorescence. shares compounds with KCNK9 block. 4,900 compounds, 43% hits;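 active = thallium signal inhibited by more than 5 SD of the compound-free buffer control wells, on both duplicate plates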;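 also: 0% = assay buffer control wells without compound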
Kir2-1 spec: mouse Kir2.1 channel inhibition, confirmation, selectivity assay for KCNK9 modulator project, cell-based, HEK293, thallium flux. inhibition, % at 10 µM. shares compounds with KCNK9 block. 4,900 compounds, 4% hits. Kir2.1 cells, FluxOR thallium flux fluorescence;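 active = thallium signal drop more than 5 SD beyond the mean of the no-compound control wells, seen in both duplicate plates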;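 also: signal is fluorescence rise after thallium addition divided by baseline fluorescence; plate controls were assay buffer only for no effect and full block by chlorpromazine control for full effect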
HEK293 Tl ctr: thallium flux in non-induced HEK293 cells, confirmation, counter-screen for KCNK9 inhibitor project, cell-based, second counter screen, non-induced KCNK9-HEK293; shares compounds with KCNK9 block; FluxOR thallium flux; inhibition, % at 10 µM; 4,900 compounds, 40% hits; AID 492997, 2010;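 active = thallium signal drop beyond 5 SD of the untreated control mean, on both duplicate plates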;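 also: plate controls were buffer only IC0 wells for no effect and SID17386958 at its maximal inhibitory level for full effect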
Starred values were filed as active, the others as inactive; i = inactive; nt = not tested or not shown. Rows were chosen to be rich in hits. Some 3.7% of all compounds tested hit in one or more screens of this group.

SMILES	hERG protect	Kir21 block	KCNK9 block	KCNQ1 inh	KCNQ1 act	KCNK3 inh	KCNK9 block conf	Kir2-1 spec	HEK293 Tl ctr
O=C1CSC(=S)N1/N=C/c1cc(Br)c(O)c(Br)c1	-33	-9	-9.8*	i	i	i	64%*	57%*	70%*
Cc1cc(C)nc(NC(=O)c2cc(-c3ccc4c(c3)OCO4)nc3ccccc23)c1	-25	2.1	i	i	i	i	i	i	i
O=C(N[C@@H](Cc1ccccc1)C(=O)OCc1ccccc1)c1nc[nH]c1C(=O)N1CCNCC1	nt	nt	nt	nt	nt	i	nt	nt	nt
CCN(CC)S(=O)(=O)c1ccc2c(c1)N(CC(=O)N1CCCC1)C(=O)CO2	-6	-0.89	i	i	i	i	nt	nt	nt
O=C(Cc1c(Cl)cccc1Cl)OCC(=O)N1CCc2ccccc2C1	-12	0.34	i	i	i	i	i	i	i
CC1C(=NO)C(C)C(c2ccc(N(C)C)cc2)NC1c1ccc(N(C)C)cc1 (centres undefined)	-4	-0.65	i	i	i	i	i	i	i
O=S(=O)(c1cccc(Br)c1)N1CCN(CCc2ccccc2)CC1	-12	0.38	i	i	i	i	i	i	i
CC(Oc1ccccc1Cl)C(=O)Nc1ccccc1C(=O)N1CCOCC1 (centres undefined)	-10	-1.2	i	i	i	i	nt	nt	nt
COc1ccc(CNS(=O)(=O)NCc2ccccc2)cc1	-6	-0.04	i	i	i	i	nt	nt	nt
COc1ccc(C(=O)c2c(C)c3ccccc3n2CC(O)CNC(C)C)cc1 (centres undefined)	-12	-4.1	i	i	i	i	nt	nt	nt
CCCCSc1nnc2n(CCc3ccccc3)c(=O)c3c4c(sc3n12)COC(C)(C)C4	-16	0.33	i	i	i	i	i	i	i
O=C1/C(=C/c2cccc(F)c2)SC(=S)N1NS(=O)(=O)c1ccccc1	-2	-4.6	i	i	i	i	i	i	i
Cc1ccc(C(=O)OCC(=O)N2CCC(C)CC2)cc1S(=O)(=O)N1CCCCC1	-9	-2.8	i	i	i	i	i	i	i
COc1ccccc1NC(=S)NC(=O)C(C)(C)C	-5	-0.52	i	i	i	i	i	i	i
O=[N+]([O-])c1ccc(F)cc1OCc1cccc(S(=O)(=O)N2CCOCC2)c1	-21	-1.2	i	i	i	i	nt	nt	nt
CCCOC(=O)Cn1cnc2scc(-c3ccc(OC)cc3)c2c1=O	-7	0.52	i	i	i	i	i	i	i
O=c1oc2ccccc2c(Nc2cc3ccccc3cc2O)c1[N+](=O)[O-]	-13	-1.3	i	i	i	i	i	i	i
CCN(CC)CCN(C(=O)c1ccc(Br)s1)c1nc2cc3c(cc2s1)OCCO3	-20	1.1	i	i	i	i	nt	nt	nt
CCOc1ccccc1N(C)C(=O)c1cc2c(=O)n(CC)c3ccccc3c2s1	-8	-0.69	-14*	i	i	i	70%*	i	38%*
O=C(Oc1ccc2ccc(=O)oc2c1)c1ccc([N+](=O)[O-])cc1	-11	-0.62	-15*	i	i	i	40%*	i	i
COc1ccc(N2CCN(C(=O)c3ccccc3F)CC2)c([N+](=O)[O-])c1	-2	-1.3	i	i	i	i	nt	nt	nt
Cc1ccc(N2C(=O)Nc3ccc(Br)cc3C2(O)C(=O)NCCN(C)C)cc1C (centres undefined)	-5	-2.3	i	i	i	i	nt	nt	nt
CCn1c(C(=O)NCCCN2CCc3ccccc3C2)cc2sccc21	-13	-2.4	i	i	i	i	nt	nt	nt
COc1ccc(CCNCC(O)COc2c(C)cccc2C)cc1OC (centres undefined)	-8	-1.4	i	i	i	i	nt	nt	nt
O/N=C/Cc1[nH]c2ccccc2c1-c1ccccc1	-6	0.34	-9.1*	i	i	i	47%*	i	i
SMILES	hERG protect	Kir21 block	KCNK9 block	KCNQ1 inh	KCNQ1 act	KCNK3 inh	KCNK9 block conf	Kir2-1 spec	HEK293 Tl ctr
CCCCc1cc(=O)oc2c(C)c(OCC(=O)N3CCC(C(=O)O)(c4ccccc4)CC3)ccc12	-9	-0.17	i	i	i	i	nt	nt	nt
CCN(C(=O)COC(=O)c1cccc(S(=O)(=O)N(C)C)c1)c1c(N)n(Cc2ccccc2)c(=O)[nH]c1=O	nt	nt	nt	nt	nt	i	nt	nt	nt
CC(C(=O)NC1C=CS(=O)(=O)C1)N1C(=O)/C(=C/c2cccc(Cl)c2)SC1=S (centres undefined)	-7	-0.32	i	i	i	i	i	i	i
CC1(C)Cc2c(C#N)c(N3CCCC3)nc(-c3ccco3)c2CO1	-26	0.39	i	i	i	i	i	i	i
CC(C)(C)c1ccc(/C=C2\Oc3cc(O)ccc3C2=O)cc1	-3	0.18	i	i	i	i	nt	nt	nt
CCCOc1c(Br)cc(C2C3=C(CCCC3=O)N(CC)C3=C2C(=O)CCC3)cc1OC	-9	0.71	-8.5*	i	i	i	i	i	31%*
CCCCn1c(=O)[nH]c2nc3cc(N)ccc3nc2c1=O	nt	nt	nt	nt	nt	i	nt	nt	nt
Cc1ccc2ccc(C(Nc3ccccn3)c3ccccc3)c(O)c2n1 (centres undefined)	-10	-0.19	i	i	i	i	i	i	i
